Tests used:
[1] = target: T1, Kallikrein-1 (Homo sapiens, UniProt P06870); test: Inhibition of human recombinant N-terminal His-tagged and enterokinase cleavage site-fused KLK1 (19 to 262 residues) expressed in baculovirus infected Sf9 insect cells using R110 labelled GSK3162232A as substrate measured at 30 secs interval for 5 mins by FLINT assay
[2] = target: T2, Kallikrein-5 (Homo sapiens, UniProt Q9Y337); test: Inhibition of human recombinant 6His-Q-FLAG-tagged KLK5 expressed in baculovirus infected Sf9 insect cells using (Tos-Gly-Pro-Arg)2[R110].2TFA as substrate measured at 30 secs interval for 5 mins by FLINT assay
T2 sequence (Q9Y337 whole entry): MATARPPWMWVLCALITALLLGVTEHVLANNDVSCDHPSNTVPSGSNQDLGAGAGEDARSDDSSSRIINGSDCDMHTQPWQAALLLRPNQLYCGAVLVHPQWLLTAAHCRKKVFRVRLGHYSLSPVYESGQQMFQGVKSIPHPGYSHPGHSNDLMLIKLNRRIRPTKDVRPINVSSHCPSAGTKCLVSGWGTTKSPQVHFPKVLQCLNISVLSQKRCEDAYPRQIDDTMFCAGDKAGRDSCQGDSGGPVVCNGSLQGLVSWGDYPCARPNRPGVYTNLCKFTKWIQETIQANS
Outline: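 Standard KLK5 assay format. Its theoretical tight-binding limit corresponds to pIC50 8.4.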

[3] = target: Prothrombin (Homo sapiens, UniProt P00734); test: Inhibition of human recombinant C-terminal 10-His-tagged thrombin (M1 to E622 residues) expressed in mouse NS0 cells using BOC-VPR-AMC as substrate incubated for 40 mins by FLINT assay
[4] = target: T3, Kallikrein-14 (Homo sapiens, UniProt Q9P0G3); test: Inhibition of recombinant human C-terminal 10-His-tagged KLK14 (Q19 to M248 residues) expressed in mouse NS0 cells using BOC-VPR-AMC as substrate incubated for 40 mins by FLINT assay
T3 sequence (Q9P0G3 whole entry): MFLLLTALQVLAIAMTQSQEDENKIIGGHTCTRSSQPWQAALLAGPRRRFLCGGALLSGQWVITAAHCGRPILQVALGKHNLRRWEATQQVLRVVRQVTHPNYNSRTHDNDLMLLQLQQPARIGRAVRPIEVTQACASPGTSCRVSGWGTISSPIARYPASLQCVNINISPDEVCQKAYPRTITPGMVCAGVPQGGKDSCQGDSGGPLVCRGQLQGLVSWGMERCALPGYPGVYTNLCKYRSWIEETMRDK

[5] = target: T4, Kallikrein-8 (Homo sapiens, UniProt O60259); test: Inhibition of recombinant human C-terminal 10-His-tagged KLK8 (Gln29 to Gly260 residues) expressed in mouse NS0 cells using BOC-VPR-AMC as substrate incubated for 40 mins by FLINT assay
T4 sequence (O60259 whole entry): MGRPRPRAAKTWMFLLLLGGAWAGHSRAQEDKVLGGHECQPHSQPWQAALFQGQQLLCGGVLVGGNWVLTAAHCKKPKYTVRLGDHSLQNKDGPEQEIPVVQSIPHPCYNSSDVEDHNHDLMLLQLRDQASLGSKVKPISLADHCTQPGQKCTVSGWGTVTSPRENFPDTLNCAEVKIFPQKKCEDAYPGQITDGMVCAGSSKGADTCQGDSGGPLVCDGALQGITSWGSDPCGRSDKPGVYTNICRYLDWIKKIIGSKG

[6] = target: Kallikrein-7 (Homo sapiens, UniProt P49862); test: Inhibition of recombinant human C-terminal 10-His-tagged KLK7 (Glu23 to His252 residues) expressed in mouse NS0 cells using 5-FAM-E-A-L-Y-L-V-S-G-C(5-TAMRA) as substrate incubated for 40 mins by FLINT assay
[7] = target: Urokinase-type plasminogen activator (Homo sapiens, UniProt P00749); test: Inhibition of recombinant human C-terminal 10-His-tagged urokinase (M1 to L431 residues) expressed in mouse NS0 cells using Z-GGR-AMC as substrate incubated for 40 mins by FLINT assay
[8] = target: Coagulation factor X (Homo sapiens, UniProt P00742); test: Inhibition of recombinant human C-terminal 10-His-tagged factor Xa (L24 to K488 residues) expressed in baculovirus infected Sf21 insect cells using Mca-RPKPVE-Nval-WRK(Dnp)-NH2 as substrate incubated for 40 mins by FLINT assay
[9] = target: T5, Neutrophil elastase (Homo sapiens, UniProt P08246); test: Inhibition of human neutrophil elastase using MeOSuc-AAPV-AMC as substrate incubated for 40 mins by FLINT assay
T5 sequence (P08246 whole entry): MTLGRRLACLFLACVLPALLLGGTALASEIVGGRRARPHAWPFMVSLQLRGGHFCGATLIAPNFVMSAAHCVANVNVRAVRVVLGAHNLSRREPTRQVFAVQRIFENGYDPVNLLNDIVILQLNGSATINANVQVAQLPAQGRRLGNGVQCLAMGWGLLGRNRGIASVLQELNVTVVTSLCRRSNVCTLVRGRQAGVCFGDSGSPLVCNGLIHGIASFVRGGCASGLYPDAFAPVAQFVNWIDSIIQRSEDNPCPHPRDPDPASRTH

[10] = species: Homo sapiens; test: Selectivity ratio of IC50 for human C-terminal 6-His-tagged KLKB1 (G20 to A638 residues) expressed in mouse NS0 cells to IC50 for human recombinant 6His-Q-FLAG-tagged KLK5 expressed in baculovirus infected Sf9 insect cells
[11] = target: Plasma kallikrein (Homo sapiens, UniProt P03952); test: Inhibition of human C-terminal 6-His-tagged KLKB1 (G20-A638 residues) expressed in mouse NS0 cells using PFR-AMC as substrate incubated for 40 mins by FLINT assay
[12] = target: T6, Suppressor of tumorigenicity 14 protein (Homo sapiens, UniProt Q9Y5Y6); test: Inhibition of recombinant human N-terminal Met and 6-His-tagged matriptase (G596 to V855 residues) expressed in Escherichia coli using Boc-QAR-AMC as substrate incubated for 40 mins by FLINT assay
T6 sequence (Q9Y5Y6 whole entry): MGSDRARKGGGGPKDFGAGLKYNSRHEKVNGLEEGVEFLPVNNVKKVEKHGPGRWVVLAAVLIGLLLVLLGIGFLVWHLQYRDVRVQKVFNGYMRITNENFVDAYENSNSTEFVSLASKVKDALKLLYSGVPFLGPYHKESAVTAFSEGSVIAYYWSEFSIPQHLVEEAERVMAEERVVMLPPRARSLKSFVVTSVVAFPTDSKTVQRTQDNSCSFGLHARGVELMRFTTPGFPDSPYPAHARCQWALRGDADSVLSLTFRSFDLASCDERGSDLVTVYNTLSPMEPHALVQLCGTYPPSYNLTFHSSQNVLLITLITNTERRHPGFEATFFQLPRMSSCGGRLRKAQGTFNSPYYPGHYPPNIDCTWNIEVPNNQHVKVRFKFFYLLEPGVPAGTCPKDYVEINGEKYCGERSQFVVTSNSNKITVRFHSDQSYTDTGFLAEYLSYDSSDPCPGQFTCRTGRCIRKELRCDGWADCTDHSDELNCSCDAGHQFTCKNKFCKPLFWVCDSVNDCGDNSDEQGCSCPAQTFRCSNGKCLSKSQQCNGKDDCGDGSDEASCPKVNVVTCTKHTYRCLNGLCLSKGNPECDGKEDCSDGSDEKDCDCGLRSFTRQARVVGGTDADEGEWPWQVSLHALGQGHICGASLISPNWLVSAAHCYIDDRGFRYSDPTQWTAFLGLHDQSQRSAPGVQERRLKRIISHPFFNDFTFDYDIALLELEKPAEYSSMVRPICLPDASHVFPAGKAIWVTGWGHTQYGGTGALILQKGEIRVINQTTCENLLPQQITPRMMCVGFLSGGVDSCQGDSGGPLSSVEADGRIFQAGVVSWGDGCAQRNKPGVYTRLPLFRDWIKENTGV

[13] = Dissociation constant, borocycle pKa of the compound; format: physicochemical
[14] = target: T2, Kallikrein-5; test: Inhibition of human recombinant 6His-Q-FLAG-tagged KLK5 expressed in baculovirus infected Sf9 insect cells using (Tos-Gly-Pro-Arg)2[R110].2TFA as substrate measured at 30 secs interval for 5 mins using 1 x 10'10M enzyme by FLINT assay
[15] = target: T1, Kallikrein-1; test: Inhibition of human recombinant N-terminal His-tagged and enterokinase cleavage site-fused KLK1 (19 to 262 residues) expressed in baculovirus infected Sf9 insect cells at 10 uM using R110 labelled GSK3162232A as substrate measured at 30 secs interval for 5 mins by FLINT assay relative to control

IC50 [1]	IC50 [2]	IC50 [3]	IC50 [4]	IC50 [5]	IC50 [6]	IC50 [7]	IC50 [8]	IC50 [9]	IC50 [11]	IC50 [12]	pKa [13]	IC50 [14]	inhibition [15]	SMILES	Ratio IC50 [10]
0.316 to 3.98 µM	0.0126 µM	2 µM	12.6 µM	7.94 µM	> 100 µM	79.4 µM	5.01 µM	1.58 µM	0.794 µM	63.1 µM	4.77	0.00158 µM	–	N=C(N)c1ccc(CC2OB(O)c3cc(F)ccc32)cc1OCc1cccnc1 (racemic)	10
0.631 µM	0.01 µM	3.16 µM	1.58 µM	0.251 µM	39.8 µM	50.1 µM	10 µM	6.31 µM	0.0501 µM	7.94 µM	–	0.00794 µM	–	N=C(N)c1ccc(C2Cc3ccccc3B(O)O2)cc1OCc1ccccc1Cl (racemic)	10
3.98 µM	0.00631 µM	10 µM	0.316 µM	0.316 µM	> 100 µM	> 100 µM	63.1 µM	31.6 µM	0.0794 µM	10 µM	4.66	0.00794 µM	–	N=C(N)c1ccc(C2Cc3ccc(F)cc3B(O)O2)cc1OCc1cccnc1 (racemic)	10
3.98 to 6.31 µM	–	2 µM	0.2 µM	0.251 µM	> 100 µM	79.4 µM	5.01 µM	1.26 µM	0.2 µM	15.8 µM	4.26	0.00126 µM	–	N=C(N)c1ccc(C2Cc3cc(Cl)c(F)cc3B(O)O2)cc1OCc1cccnc1 (racemic)	–
0.398 µM	–	3.98 µM	0.126 µM	0.0251 µM	39.8 µM	12.6 µM	1.58 µM	> 100 µM	0.01 µM	2 µM	4.54	0.000501 µM	–	N=C(N)c1ccc(C2Cc3ccc(C(F)(F)F)cc3B(O)O2)cc1OCc1cccnc1 (racemic)	–
1.58 µM	0.00794 µM	0.398 µM	0.251 µM	0.1 µM	39.8 µM	0.0631 µM	2 µM	15.8 µM	0.00501 µM	0.0126 µM	–	0.00501 µM	–	N=C(N)c1ccc(C2Cc3ccccc3B(O)O2)cc1OCc1cccc(Cl)c1 (racemic)	10
> 10 µM	0.0251 µM	3.16 µM	0.398 µM	1.58 µM	> 100 µM	5.01 µM	50.1 µM	0.794 µM	0.0794 µM	1.26 µM	–	0.0251 µM	27%	Cc1cccc2c1B(O)OC(c1ccc(C(=N)N)c(OCc3cccnc3)c1)C2 (racemic)	10

The next lines start with the compound.

SMILES	IC50 [1]	IC50 [2]	IC50 [3]	IC50 [4]	IC50 [5]	IC50 [6]	IC50 [7]	IC50 [8]	IC50 [9]	IC50 [11]	IC50 [12]	pKa [13]	IC50 [14]	inhibition [15]	Ratio IC50 [10]
N=C(N)c1ccc(C2OB(O)c3ccccc32)cc1 (racemic)	79.4 µM	398 µM	–	–	–	–	–	–	–	–	–	–	–	–	–
N=C(N)c1ccc(OCc2ccc3c(c2)B(O)OC3)cc1	10 µM	6.31 µM	–	–	–	–	–	–	–	–	–	–	–	–	–
N=C(N)c1ccc(CC2OB(O)c3ccc(F)cc32)cc1OCc1cccnc1 (racemic)	> 10 µM	0.0158 µM	15.8 µM	31.6 µM	12.6 µM	> 100 µM	> 100 µM	63.1 µM	100 µM	0.794 µM	39.8 µM	4.66	0.01 µM	10%	10
N=C(N)c1ccc(CNc2cccc3c2B(O)OC3)cc1	7.94 µM	200 µM	–	–	–	–	–	–	–	–	–	–	–	–	–
N=C(N)c1ccc(COc2ccc3c(c2)B(O)OC3)cc1	39.8 µM	39.8 µM	–	–	–	–	–	–	–	–	–	–	–	–	–
N=C(N)c1ccc(COc2cccc3c2B(O)OC3)cc1	501 µM	31.6 µM	–	–	–	–	–	–	–	–	–	–	–	–	–
N=C(N)c1cccc(COc2ccc3c(c2)B(O)OC3)c1	158 µM	12.6 µM	–	–	–	–	–	–	–	–	–	–	–	–	–
N=C(N)c1ccc(C2CCCB(O)O2)cc1 (racemic)	63.1 µM	39.8 µM	–	–	–	–	–	–	–	–	–	–	–	–	–
N=C(N)c1cccc(C2Cc3ccccc3B(O)O2)c1 (racemic)	0.501 µM	3.98 µM	–	–	–	–	–	–	–	–	–	–	–	–	–
N=C(N)c1ccc(NCC2Cc3ccccc3B(O)O2)cc1 (racemic)	> 10 µM	1.58 µM	–	–	–	–	–	–	–	–	–	–	–	35%	–
N=C(N)c1ccc(COc2ccc3c(c2)COB3O)cc1	158 µM	6.31 µM	–	–	–	–	–	–	–	–	–	–	–	–	–
N=C(N)c1ccc(Oc2ccc3c(c2)B(O)OC3)cc1	25.1 µM	50.1 µM	–	–	–	–	–	–	–	–	–	–	–	–	–

Reference: ChEMBL document CHEMBL4396973, “Design and development of a series of borocycles as selective, covalent kallikrein 5 inhibitors” (Bioorg Med Chem Lett, 2019)
